{"data": "Assay results pooled from the literature", "medium": "plasma", "note": "Each line is one published result; the experiments were not run side by side."}
{"Structure (SMILES)": "CCN1CCN(Cc2ccc(NC(=O)c3ccc(C)c(NC(=O)c4cncc(-c5cccs5)c4)c3)cc2C(F)(F)F)CC1", "test system": "mouse", "setting": "intraperitoneal, 20 mg/kg, single dose", "endpoint": "AUC(0-t)", "result": "1990 ng·h/mL"}
{"Structure (SMILES)": "C=CS(=O)(=O)c1ccc(Nc2nc(OCC3CCCCC3)c3nc[nH]c3n2)cc1", "test system": "male BALB/c mouse", "setting": "intravenous, 20 mg/kg, single dose", "endpoint": "AUC(0-t)", "result": "124 ng·h/mL"}
{"Structure (SMILES)": "CCOC(=O)CN(C(=O)c1ccn2ncc(-c3ccc(C(=O)NC)cc3)c2c1)c1ccc(Cl)cc1", "test system": "female C57BL/6 mouse", "setting": "oral, 10 mg/kg", "endpoint": "AUC", "result": "1.18 µM·h"}
{"Structure (SMILES)": "CCOc1ccc(N(C)S(=O)(=O)c2cc(Cl)sc2C(=O)Nc2cc(Cl)cc(C(=O)O)c2)cc1OC", "test system": "male C57BL/6 mouse", "setting": "intraperitoneal, 10 mg/kg", "endpoint": "AUC(0-t)", "result": "5810 ng·h/mL"}
{"Structure (SMILES)": "COc1cc2c(NC3CCN(CCCC(=O)NCCCCCCCCCCCC(=O)N[C@H](C(=O)N4C[C@H](O)C[C@H]4C(=O)NCc4ccc(-c5scnc5C)cc4)C(C)(C)C)CC3)nc(N3CCC(F)(F)CC3)nc2cc1OCCCN1CCCC1", "test system": "male C57BL/6 mouse", "setting": "intraperitoneal, 50 mg/kg, single dose", "endpoint": "AUC(0-t)", "result": "61 µM·h"}
{"Structure (SMILES)": "CN(C(=O)c1ccn2ncc(-c3ccc(C(N)=O)cc3)c2c1)c1ccc(C#N)cn1", "test system": "female C57BL/6 mouse", "setting": "intravenous, 1 mg/kg", "endpoint": "AUC", "result": "2.68 µM·h"}
{"Structure (SMILES)": "Cc1cc2sc(N)nc2c2cccnc12", "test system": "female BALB/c mouse", "setting": "intraperitoneal, 30 mg/kg, single dose", "endpoint": "AUC(0-inf)", "result": "45600 ng·h/mL"}
{"Structure (SMILES)": "Cc1c(C(=O)O)ccc2c3n(nc12)[C@@H]1[C@H](C3)N(CC2CC2)[C@@]2(C(=O)Nc3cc(Cl)ccc32)[C@H]1c1cccc(Cl)c1F", "test system": "female mouse", "setting": "oral, 5 mg/kg", "endpoint": "AUC(0-inf)", "result": "125 µM·h"}
{"Structure (SMILES)": "CN1CCN(C(=O)[C@H](CCCN[C@@H]2C[C@H]2c2ccc(F)cc2)NC(=O)c2ccc(-n3ccnn3)cc2)CC1", "test system": "CD-1 mouse", "setting": "intravenous, 3 mg/kg", "endpoint": "AUC(0-t)", "result": "2.52 µM·h"}
{"Structure (SMILES)": "Nc1ncn([C@H]2C[C@H](O)[C@@H](CO)O2)c(=O)n1", "test system": "female C57BL/6 mouse", "setting": "oral, 0.4 mg/kg", "endpoint": "AUC(0-inf)", "result": "71 ng·h/mL"}
{"Structure (SMILES)": "CC(=O)O[C@@]12CO[C@@H]1C[C@H](O)[C@@]1(C)C(=O)[C@H](O)C3=C(C)[C@@H](OC(=O)[C@H](O)[C@@H](NC(=O)OC(C)(C)C)c4ccccc4)C[C@@](O)([C@@H](OC(=O)c4ccccc4)[C@H]21)C3(C)C", "test system": "male Kunming mouse", "setting": "oral, 20 mg/kg", "endpoint": "AUC(0-t)", "result": "14.7 ng·h/mL"}
